Experimental data from ChEMBL document CHEMBL1139634, “Synthesis of substituted indole derivatives as a new class of antimalarial agents” (2005).
Values after ≈ are worked out from the molar mass of the structure shown.

Tested on: Plasmodium falciparum
Assay: In vitro minimum inhibitory concentration against Plasmodium falciparum NF54 over 40 hours
Format: functional
Outline: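 Micro assay in 96-well format: compounds at 0.25–50 µg/mL, duplicate wells, incubated with parasitized cells at 37 °C in candle jar, 36–40 h. Giemsa-stained smears scored microscopically for ring-to-schizont maturation. MIC is the concentration fully blocking schizont maturation. Pyrimethamine reference.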

Compound | MIC [µg/mL]
Clc1ccc(-c2cc(-c3c[nH]c4ccccc34)nc(N3CCCC3)n2)cc1 | 10 (≈ 26.7 µM)
Clc1ccc(-c2cc(-c3c[nH]c4ccccc34)nc(N3CCCCC3)n2)cc1 | 10 (≈ 25.7 µM)
Clc1ccc(-c2cc(-c3c[nH]c4ccccc34)nc(N3CCOCC3)n2)cc1 | 50 (≈ 128 µM)
Cc1ccc(-c2cc(-c3c[nH]c4ccccc34)nc(N3CCCCC3)n2)cc1 | 10 (≈ 27.1 µM)
COc1ccc(-c2cc(-c3c[nH]c4ccccc34)nc(N3CCCCC3)n2)cc1 | 10 (≈ 26 µM)
COc1ccc(-c2cc(-c3c[nH]c4ccccc34)nc(N3CCOCC3)n2)cc1 | 50 (≈ 129 µM)
Cc1ccc(-c2cc(-c3c[nH]c4ccccc34)nc(N3CCOCC3)n2)cc1 | 50 (≈ 135 µM)
c1ccc(-c2cc(-c3c[nH]c4ccccc34)nc(N3CCOCC3)n2)cc1 | 50 (≈ 140 µM)
COc1ccc(-c2cc(-c3c[nH]c4ccccc34)nc(N3CCCC3)n2)cc1 | 10 (≈ 27 µM)
c1ccc(-c2cc(-c3c[nH]c4ccccc34)nc(N3CCCCC3)n2)cc1 | 10 (≈ 28.2 µM)
Cc1ccc(-c2cc(-c3c[nH]c4ccccc34)nc(N3CCCC3)n2)cc1 | 10 (≈ 28.2 µM)
COc1ccc(-c2cc(-c3c[nH]c4ccccc34)nc(N3CCOCC3)n2)cc1OC | 50 (≈ 120 µM)
c1ccc(-c2cc(-c3c[nH]c4ccccc34)nc(N3CCCC3)n2)cc1 | 10 (≈ 29.4 µM)
CCc1nc(N)nc(N)c1-c1ccc(Cl)cc1 [PYRIMETHAMINE] | 10 (≈ 40.2 µM)

Second part, the molecule after the results:

MIC [µg/mL] | Compound
1 (≈ 2.33 µM) | COc1ccc(-c2cc(-c3c[nH]c4ccccc34)nc(N3CCN(C)CC3)n2)cc1OC
1 (≈ 2.48 µM) | CN1CCN(c2nc(-c3ccc(Cl)cc3)cc(-c3c[nH]c4ccccc34)n2)CC1
1 (≈ 2.71 µM) | CN1CCN(c2nc(-c3ccccc3)cc(-c3c[nH]c4ccccc34)n2)CC1
1 (≈ 2.5 µM) | COc1ccc(-c2cc(-c3c[nH]c4ccccc34)nc(N3CCN(C)CC3)n2)cc1
50 (≈ 120 µM) | COc1ccc(OC)c(-c2cc(-c3c[nH]c4ccccc34)nc(N3CCOCC3)n2)c1
1 (≈ 2.61 µM) | Cc1ccc(-c2cc(-c3c[nH]c4ccccc34)nc(N3CCN(C)CC3)n2)cc1
10 (≈ 24.1 µM) | COc1ccc(OC)c(-c2cc(-c3c[nH]c4ccccc34)nc(N3CCCCC3)n2)c1
10 (≈ 25 µM) | COc1ccc(-c2cc(-c3c[nH]c4ccccc34)nc(N3CCCC3)n2)cc1OC
10 (≈ 25 µM) | COc1ccc(OC)c(-c2cc(-c3c[nH]c4ccccc34)nc(N3CCCC3)n2)c1
10 (≈ 24.1 µM) | COc1ccc(-c2cc(-c3c[nH]c4ccccc34)nc(N3CCCCC3)n2)cc1OC
1 (≈ 2.33 µM) | COc1ccc(OC)c(-c2cc(-c3c[nH]c4ccccc34)nc(N3CCN(C)CC3)n2)c1
